Test results as given in ChEMBL document CHEMBL4699593, “Identification of 2,4-Disubstituted Imidazopyridines as Hemozoin Formation Inhibitors with Fast-Killing Kinetics and In Vivo Efficacy in the Plasmodium falciparum NSG Mouse Model” (J Med Chem, 2020).
Values after ≈ are worked out from the molar mass of the structure shown.

Key:
[1] = system: Plasmodium falciparum; assay: Antiplasmodial activity against multidrug-sensitive asexual blood stage Plasmodium falciparum NF54 strain assessed as reduction in parasite growth after 72 hrs by NBT reagent based LDH assay; type: functional, organism-based; conditions: NF54, 72 h
[2] = system: Plasmodium falciparum; assay: Antiplasmodial activity against multidrug-resistant asexual blood stage Plasmodium falciparum K1 strain assessed as reduction in parasite growth after 72 hrs by NBT reagent based LDH assay; type: functional, organism-based; conditions: K1, 72 h
Procedure, shortened: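 Asexual blood-stage K1 (multidrug-resistant) parasites were read out by the parasite lactate dehydrogenase (pLDH) assay. […] Most individual values varied less than 2× (maximum 3×).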

[3] = Aqueous solubility of compound in phosphate buffer saline at pH 6.5 incubated for 20 hrs under shaking condition by shake-flask method based HPLC-DAD analysis; type: physicochemical; conditions: phosphate buffered saline
Procedure, shortened: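 Equilibrium aqueous solubility was measured at pH 6.5 using a miniaturized shake-flask method.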

[4] = system: CHO; assay: Cytotoxicity against CHO cells assessed as reduction in cell viability by MTT assay; type: cell-based, Cricetulus griseus; conditions: chinese hamster
Procedure, shortened: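 Cytotoxicity was measured in Chinese hamster ovary (CHO) cells and reported as CC50. The selectivity index is CC50 divided by NF54 IC50.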

[5] = biological target: Voltage-gated inwardly rectifying potassium channel KCNH2 (Homo sapiens, UniProt Q12809); assay: Inhibition of human ERG by patch clamp method
Sequence of Voltage-gated inwardly rectifying potassium channel KCNH2 (Q12809 whole entry): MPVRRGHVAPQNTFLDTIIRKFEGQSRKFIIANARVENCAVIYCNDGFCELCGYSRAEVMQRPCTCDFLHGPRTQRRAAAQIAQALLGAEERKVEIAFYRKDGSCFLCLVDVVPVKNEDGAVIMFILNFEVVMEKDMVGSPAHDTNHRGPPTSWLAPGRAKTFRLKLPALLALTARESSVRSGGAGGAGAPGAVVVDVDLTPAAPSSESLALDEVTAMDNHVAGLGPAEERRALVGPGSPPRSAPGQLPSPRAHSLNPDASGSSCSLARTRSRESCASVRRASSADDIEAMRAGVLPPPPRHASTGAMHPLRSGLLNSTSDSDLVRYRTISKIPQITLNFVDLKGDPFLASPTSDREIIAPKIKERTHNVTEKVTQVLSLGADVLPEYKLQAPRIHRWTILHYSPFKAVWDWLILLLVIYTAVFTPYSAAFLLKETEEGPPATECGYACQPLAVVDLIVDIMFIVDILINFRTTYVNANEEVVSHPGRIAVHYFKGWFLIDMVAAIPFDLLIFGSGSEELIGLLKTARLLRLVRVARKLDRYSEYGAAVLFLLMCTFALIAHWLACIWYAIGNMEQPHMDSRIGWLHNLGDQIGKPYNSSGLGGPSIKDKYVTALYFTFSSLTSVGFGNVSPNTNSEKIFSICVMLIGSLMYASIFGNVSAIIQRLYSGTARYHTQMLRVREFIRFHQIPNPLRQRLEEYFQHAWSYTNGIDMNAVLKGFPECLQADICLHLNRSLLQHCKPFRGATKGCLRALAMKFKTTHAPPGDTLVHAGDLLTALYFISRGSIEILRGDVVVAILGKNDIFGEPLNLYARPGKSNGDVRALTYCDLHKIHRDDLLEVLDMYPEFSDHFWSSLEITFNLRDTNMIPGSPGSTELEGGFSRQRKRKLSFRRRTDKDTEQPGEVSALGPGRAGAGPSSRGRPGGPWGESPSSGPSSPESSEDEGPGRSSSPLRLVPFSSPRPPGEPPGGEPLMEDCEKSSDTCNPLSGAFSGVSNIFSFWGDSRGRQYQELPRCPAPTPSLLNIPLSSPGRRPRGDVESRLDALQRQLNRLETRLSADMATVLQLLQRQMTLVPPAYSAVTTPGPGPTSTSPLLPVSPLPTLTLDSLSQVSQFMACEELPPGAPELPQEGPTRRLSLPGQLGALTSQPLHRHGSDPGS

| SMILES | IC50 [1] [nM] | IC50 [2] [nM] | solubility thermodynamic at 20 h [3] [µM] | CC50 [4] [nM] | IC50 [5] [nM] |
| --- | --- | --- | --- | --- | --- |
| CN1CCN(C(=O)C2CCN(c3nccc4[nH]c(-c5ccc(F)c(F)c5)nc34)CC2)CC1 | 100 | 380 | 200 (≈ 88.1 µg/mL) | > 50000 | 12000 |
| CN1CCN(CC2CCN(c3nccc4[nH]c(-c5ccc(F)c(C(F)(F)F)c5)nc34)CC2)CC1 | 50 | 17 | 165 (≈ 78.6 µg/mL) | 3100 | – |
| C[C@@H]1CN(c2nccc3[nH]c(-c4ccc(F)c(F)c4)nc23)C[C@H](C)N1 | 76 | 450 | 190 (≈ 65.2 µg/mL) | 6500 | – |
| Fc1ccc(-c2nc3c(N4CCC(N5CCNCC5)CC4)nccc3[nH]2)cc1C(F)(F)F | 36 | 460 | 200 (≈ 89.7 µg/mL) | 34000 | – |
| CN1CCN(CC2CCN(c3nccc4[nH]c(-c5ccc(F)c(Cl)c5)nc34)CC2)CC1 | < 12 | 25 | 155 (≈ 68.7 µg/mL) | 850 | – |
| Fc1ccc(-c2nc3c(N4CCN5CCCC5C4)nccc3[nH]2)cc1F (centres undefined) | 220 | 480 | 120 (≈ 42.6 µg/mL) | 32000 | – |
| CN1CCOC2(CCN(c3nccc4[nH]c(-c5cc(F)cc(F)c5)nc34)CC2)C1 | 180 | 320 | 175 (≈ 69.9 µg/mL) | 32000 | – |
| CN1CCN(C2CCN(c3nccc4[nH]c(C5CCCC5)nc34)CC2)CC1 | > 10000 | – | 170 (≈ 62.6 µg/mL) | – | – |
| NC1CCN(c2nccc3[nH]c(-c4ccc(F)c(F)c4)nc23)CC1 | 110 | 910 | 200 (≈ 65.9 µg/mL) | 8200 | – |
| CN1CCN(CC2CCN(c3nccc4[nH]c(C5CCCC5)nc34)CC2)CC1 | 9300 | – | < 5 | – | – |
| CN1CCN(CC2CCN(c3nccc4[nH]c(-c5cccc(C(=O)O)c5)nc34)CC2)CC1 | > 10000 | – | 195 (≈ 84.7 µg/mL) | > 50000 | – |
| CN1CCN(CC2CCN(c3nccc4[nH]c(-c5cc(F)cc(C(F)(F)F)c5)nc34)CC2)CC1 | 54 | 89 | 165 (≈ 78.6 µg/mL) | 3100 | – |
| Fc1ccc(-c2nc3c(N4CCOCC4)nccc3[nH]2)cc1F | 3100 | – | – | – | – |
| CN1CCN(C[C@@H]2CCCN(c3nccc4[nH]c(-c5cc(F)cc(F)c5)nc34)C2)CC1 | 28 | 130 | 145 (≈ 61.8 µg/mL) | 3200 | – |
| O=C1CN(c2nccc3[nH]c(-c4ccc(F)c(F)c4)nc23)CCN1 | > 10000 | – | < 5 | – | – |
| COC(=O)c1cccc(-c2nc3c(N4CCC(N5CCN(C)CC5)CC4)nccc3[nH]2)c1 | 79 | 280 | – | 34000 | – |
| CN1CCN(CC2CCN(c3ncnc4[nH]c(-c5cc(F)cc(F)c5)nc34)CC2)CC1 | 1800 | – | 55 (≈ 23.5 µg/mL) | – | – |
| CN1CCN(c2nccc3[nH]c(-c4cccc(OC(F)(F)F)c4)nc23)CC1 | 490 | – | – | – | – |
| CN1CCN(CC2CCN(c3nccc4[nH]c(-c5cccc(OCCN)c5)nc34)CC2)CC1 | 2200 | – | 200 (≈ 89.9 µg/mL) | – | – |
| CN1CCN(CC2CCN(c3cccc4[nH]c(-c5cc(F)cc(F)c5)nc34)CC2)CC1 | 830 | 1500 | 200 (≈ 85.1 µg/mL) | 22000 | > 30000 |
| Fc1cc(F)cc(-c2nc3c(N4CCC(CN5CCNCC5)CC4)nccc3[nH]2)c1 | 38 | 240 | 190 (≈ 78.4 µg/mL) | 20000 | – |
| CN1CCN([C@H]2CC[C@H](Nc3nccc4[nH]c(-c5cc(F)cc(F)c5)nc34)CC2)CC1 | 130 | 240 | 200 (≈ 85.3 µg/mL) | 11000 | – |
| CC(C)(C)N1CCN(CC2CCN(c3nccc4[nH]c(-c5cc(F)cc(F)c5)nc34)CC2)CC1 | 19 | 47 | 185 (≈ 86.7 µg/mL) | 8600 | – |

| SMILES | IC50 [1] [nM] | IC50 [2] [nM] | solubility thermodynamic at 20 h [3] [µM] | CC50 [4] [nM] | IC50 [5] [nM] |
| --- | --- | --- | --- | --- | --- |
| CN1CCN(C2CCN(c3nccc4[nH]c(-c5ccc(F)c(C(F)(F)F)c5)nc34)CC2)CC1 | 58 | 80 | 195 (≈ 90.2 µg/mL) | 4800 | – |
| CN1CCN(C[C@H]2CCCN(c3nccc4[nH]c(-c5cc(F)cc(F)c5)nc34)C2)CC1 | 73 | 170 | 200 (≈ 85.3 µg/mL) | 7900 | – |
| Fc1cc(F)cc(-c2nc3c(N4CCC(CN5CCOCC5)CC4)nccc3[nH]2)c1 | 290 | 390 | 25 (≈ 10.3 µg/mL) | > 50000 | – |
| Fc1ccc(-c2nc3c(N4CCN(c5ccccc5)CC4)nccc3[nH]2)cc1F | > 1000 | – | – | – | – |
| CN1CCOC2(CCN(c3nccc4[nH]c(-c5cc(F)cc(F)c5)cc34)CC2)C1 | – | – | – | – | ≤ 3000 |
| CN1CCCN(c2nccc3[nH]c(-c4cc(F)cc(F)c4)nc23)CC1 | – | – | – | – | 400 |
| Fc1ccc(-c2nc3c(C4CCNCC4)nccc3[nH]2)cc1F | > 10000 | – | 200 (≈ 62.9 µg/mL) | – | – |
| Fc1ccc(-c2nc3c(N4CCCNCC4)nccc3[nH]2)cc1F | 210 | 1000 | 165 (≈ 54.3 µg/mL) | 7200 | – |
| CN1CCN(C2CCN(c3nccc4[nH]c(-c5cccc(C#N)c5)nc34)CC2)CC1 | 110 | 580 | – | 16000 | – |
| CN1CCN(C2CCN(c3nccc4[nH]c(-c5cc(F)cc(F)c5)cc34)CC2)CC1 | – | – | – | – | 4000 |
| CN1CCN([C@H]2CC[C@@H](Nc3nccc4[nH]c(-c5cc(F)cc(F)c5)nc34)CC2)CC1 | 160 | 310 | 200 (≈ 85.3 µg/mL) | 14000 | – |
| CN1CCN(C2CCN(c3nccc4[nH]c(-c5cccc(S(C)(=O)=O)c5)nc34)CC2)CC1 | 450 | 1500 | 190 (≈ 86.4 µg/mL) | > 50000 | – |
| CN(C)C1CCN(c2nccc3[nH]c(-c4cccc(OC(F)(F)F)c4)nc23)CC1 | 140 | 190 | 180 (≈ 73 µg/mL) | – | – |
| Fc1ccc(-c2nc3c(N4CCN5CCC4CC5)nccc3[nH]2)cc1F | 79 | 430 | 200 (≈ 71.1 µg/mL) | 28000 | – |
| Fc1cc(F)cc(-c2nc3c(N4CCC(CN5CCC(F)(F)CC5)CC4)nccc3[nH]2)c1 | 200 | 310 | < 5 | 26000 | – |
| O=S1(=O)CCN(CC2CCN(c3nccc4[nH]c(-c5cc(F)cc(F)c5)nc34)CC2)CC1 | 1400 | – | < 5 | > 50000 | – |
| OCCN1CCN(c2nccc3[nH]c(-c4ccc(F)c(F)c4)nc23)CC1 | 570 | 1400 | 95 (≈ 34.1 µg/mL) | – | – |
| CN1CCN(CC2CCN(c3ccnc4[nH]c(-c5cc(F)cc(F)c5)nc34)CC2)CC1 | 530 | – | < 5 | – | – |
| CN1CCN(CC2CCN(c3nccc4[nH]c(-c5cccc(C(=O)N(C)C)c5)nc34)CC2)CC1 | 1000 | – | 180 (≈ 83.1 µg/mL) | > 50000 | – |
| C[C@@H]1CN(c2nccc3[nH]c(-c4ccc(F)c(F)c4)nc23)C[C@H](C)N1C | 260 | 720 | 50 (≈ 17.9 µg/mL) | > 50000 | – |
| Fc1ccc(-c2nc3c(N4CCN(CC(F)(F)F)CC4)nccc3[nH]2)cc1F | 2300 | – | 10 (≈ 3.97 µg/mL) | 39000 | – |
| NCC1CCN(c2nccc3[nH]c(-c4cccc(OC(F)(F)F)c4)nc23)CC1 | 68 | 190 | 200 (≈ 78.3 µg/mL) | 2900 | – |
| CN1CCN(CC2CCN(c3nccc4c3nc(-c3cc(F)cc(F)c3)n4C)CC2)CC1 | > 3000 | – | 150 (≈ 66.1 µg/mL) | – | – |
